Laboratory results published in ChEMBL document CHEMBL3098086, “Synthesis and biological evaluation of α-triazolyl chalcones as a new type of potential antimicrobial agents and their interaction with calf thymus DNA and human serum albumin” (Eur J Med Chem, 2014).
Values after ≈ are worked out from the molar mass of the structure shown.

The compounds below were run on Staphylococcus aureus (assay: Antibacterial activity against methicillin-resistant staphylococcus aureus N315 after 24 hrs by twofold serial dilution method). Details: N315, 24 h.
Type: functional
How it was run: (§1)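 Two-fold broth microdilution per NCCLS recommendations. The MIC was read as the minimum inhibitory concentration. Chloromycin and Norfloxacin served as positive controls. Strains were Bacillus typhi (Gram-negative panel) and methicillin-resistant S. aureus N315.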

| SMILES | MIC [µg/mL] |
| --- | --- |
| O=C(/C(=C/c1ccccc1)n1cncn1)c1ccc(F)cc1N1CCCC1 | 16 (≈ 44.1 µM) |
| CCn1cc(C(=O)O)c(=O)c2cc(F)c(N3CCNCC3)cc21 [NORFLOXACIN] | 8 (≈ 25.1 µM) |
| O=C(N[C@H](CO)[C@H](O)c1ccc([N+](=O)[O-])cc1)C(Cl)Cl [CHLORAMPHENICOL] | 16 (≈ 49.5 µM) |
| O=C(/C(=C/c1ccc(Cl)cc1)n1cncn1)c1ccc(Cl)cc1 | 32 (≈ 93 µM) |
| O=C(/C(=C/c1ccc(Cl)cc1)n1cncn1)c1ccc(F)cc1F | 32 (≈ 92.6 µM) |
| O=C(/C(=C/c1ccccc1)n1cncn1)c1ccc(N2CCCC2)cc1N1CCCC1 | 16 (≈ 38.7 µM) |
| O=C(/C(=C/c1ccc(F)cc1)n1cncn1)c1ccc(F)cc1F | 128 (≈ 389 µM) |
| Cc1ccc(/C=C(/C(=O)c2ccc(F)cc2F)n2cncn2)cc1 | 32 (≈ 98.4 µM) |
| O=C(/C(=C/c1ccccc1)n1cncn1)c1ccc(N2CCOCC2)cc1N1CCOCC1 | 64 (≈ 144 µM) |

What follows are compounds tested on Salmonella typhi (assay: Antibacterial activity against Bacillus typhi after 24 hrs by twofold serial dilution method). Details: Salmonella enterica.
Type: functional, Salmonella enterica subsp. enterica serovar Typhi
How it was run: as §1

| SMILES | MIC [µg/mL] |
| --- | --- |
| O=C(/C(=C/c1ccccc1)n1cncn1)c1ccc(F)cc1N1CCCC1 | 4 (≈ 11 µM) |
| CCn1cc(C(=O)O)c(=O)c2cc(F)c(N3CCNCC3)cc21 [NORFLOXACIN] | 4 (≈ 12.5 µM) |
| O=C(N[C@H](CO)[C@H](O)c1ccc([N+](=O)[O-])cc1)C(Cl)Cl [CHLORAMPHENICOL] | 32 (≈ 99 µM) |
| O=C(/C(=C/c1ccc(Cl)cc1)n1cncn1)c1ccc(Cl)cc1 | 16 (≈ 46.5 µM) |
| O=C(/C(=C/c1ccc(Cl)cc1)n1cncn1)c1ccc(F)cc1F | 32 (≈ 92.6 µM) |
| O=C(/C(=C/c1ccccc1)n1cncn1)c1ccc(N2CCCC2)cc1N1CCCC1 | 8 (≈ 19.3 µM) |
| O=C(/C(=C/c1ccc(F)cc1)n1cncn1)c1ccc(F)cc1F | 32 (≈ 97.2 µM) |
| Cc1ccc(/C=C(/C(=O)c2ccc(F)cc2F)n2cncn2)cc1 | 64 (≈ 197 µM) |
| O=C(/C(=C/c1ccccc1)n1cncn1)c1ccc(N2CCOCC2)cc1N1CCOCC1 | 32 (≈ 71.8 µM) |

What follows are compounds tested on Candida albicans (assay: Antifungal activity against Candida albicans ATCC 76615 after 24 hrs by micro broth dilution method). Details: ATCC 76615, 24 h.
Type: functional
How it was run: (§2)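 Fungi: C. albicans ATCC 76615 and C. mycoderma ATCC 96918. MICs by two-fold broth microdilution in 96-well plates per NCCLS. Fluconazole served as positive control.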

| SMILES | MIC [µg/mL] |
| --- | --- |
| O=C(/C(=C/c1ccccc1)n1cncn1)c1ccc(F)cc1N1CCCC1 | 32 (≈ 88.3 µM) |
| O=C(/C(=C/c1ccc(Cl)cc1)n1cncn1)c1ccc(Cl)cc1 | 64 (≈ 186 µM) |
| O=C(/C(=C/c1ccc(Cl)cc1)n1cncn1)c1ccc(F)cc1F | 16 (≈ 46.3 µM) |
| O=C(/C(=C/c1ccccc1)n1cncn1)c1ccc(N2CCCC2)cc1N1CCCC1 | 8 (≈ 19.3 µM) |
| O=C(/C(=C/c1ccc(F)cc1)n1cncn1)c1ccc(F)cc1F | 64 (≈ 194 µM) |
| Cc1ccc(/C=C(/C(=O)c2ccc(F)cc2F)n2cncn2)cc1 | 16 (≈ 49.2 µM) |
| O=C(/C(=C/c1ccccc1)n1cncn1)c1ccc(N2CCOCC2)cc1N1CCOCC1 | 128 (≈ 287 µM) |

The compounds below were run on Candida (assay: Antifungal activity against Candida mycoderma ATCC 96918 after 24 hrs by micro broth dilution method). Details: ATCC 96918, 24 h.
Type: functional
How it was run: as §2

| SMILES | MIC [µg/mL] |
| --- | --- |
| O=C(/C(=C/c1ccccc1)n1cncn1)c1ccc(F)cc1N1CCCC1 | 256 (≈ 706 µM) |
| O=C(/C(=C/c1ccc(Cl)cc1)n1cncn1)c1ccc(Cl)cc1 | 64 (≈ 186 µM) |
| O=C(/C(=C/c1ccc(Cl)cc1)n1cncn1)c1ccc(F)cc1F | 16 (≈ 46.3 µM) |
| O=C(/C(=C/c1ccccc1)n1cncn1)c1ccc(N2CCCC2)cc1N1CCCC1 | 4 (≈ 9.67 µM) |
| O=C(/C(=C/c1ccc(F)cc1)n1cncn1)c1ccc(F)cc1F | 64 (≈ 194 µM) |
| Cc1ccc(/C=C(/C(=O)c2ccc(F)cc2F)n2cncn2)cc1 | 16 (≈ 49.2 µM) |
| O=C(/C(=C/c1ccccc1)n1cncn1)c1ccc(N2CCOCC2)cc1N1CCOCC1 | 64 (≈ 144 µM) |

What follows are compounds tested on Pseudomonas aeruginosa (assay: Antibacterial activity against Pseudomonas aeruginosa ATCC 27853 after 24 hrs by twofold serial dilution method). Details: ATCC 27853, 24 h.
Type: functional
How it was run: (§3)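 Bacterial strains: S. aureus ATCC 25923, B. subtilis ATCC 21216, M. luteus ATCC 4698, E. coli JM109, P. aeruginosa ATCC 27853, B. proteus ATCC 13315. MICs by two-fold broth microdilution in 96-well plates per NCCLS. Chloromycin and Norfloxacin served as positive controls.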

| SMILES | MIC [µg/mL] |
| --- | --- |
| O=C(/C(=C/c1ccccc1)n1cncn1)c1ccc(F)cc1N1CCCC1 | 16 (≈ 44.1 µM) |
| CCn1cc(C(=O)O)c(=O)c2cc(F)c(N3CCNCC3)cc21 [NORFLOXACIN] | 16 (≈ 50.1 µM) |
| O=C(N[C@H](CO)[C@H](O)c1ccc([N+](=O)[O-])cc1)C(Cl)Cl [CHLORAMPHENICOL] | 32 (≈ 99 µM) |
| O=C(/C(=C/c1ccc(Cl)cc1)n1cncn1)c1ccc(Cl)cc1 | 8 (≈ 23.2 µM) |
| O=C(/C(=C/c1ccc(Cl)cc1)n1cncn1)c1ccc(F)cc1F | 128 (≈ 370 µM) |
| O=C(/C(=C/c1ccccc1)n1cncn1)c1ccc(N2CCCC2)cc1N1CCCC1 | 32 (≈ 77.4 µM) |
| O=C(/C(=C/c1ccc(F)cc1)n1cncn1)c1ccc(F)cc1F | 32 (≈ 97.2 µM) |
| Cc1ccc(/C=C(/C(=O)c2ccc(F)cc2F)n2cncn2)cc1 | 16 (≈ 49.2 µM) |
| O=C(/C(=C/c1ccccc1)n1cncn1)c1ccc(N2CCOCC2)cc1N1CCOCC1 | 128 (≈ 287 µM) |

The compounds below were run on Bacillus subtilis (assay: Antibacterial activity against Bacillus subtilis ATCC 21216 after 24 hrs by twofold serial dilution method). Details: ATCC 21216, 24 h.
Type: functional
How it was run: as §3

| SMILES | MIC [µg/mL] |
| --- | --- |
| O=C(/C(=C/c1ccccc1)n1cncn1)c1ccc(F)cc1N1CCCC1 | 8 (≈ 22.1 µM) |
| CCn1cc(C(=O)O)c(=O)c2cc(F)c(N3CCNCC3)cc21 [NORFLOXACIN] | 1 (≈ 3.13 µM) |
| O=C(N[C@H](CO)[C@H](O)c1ccc([N+](=O)[O-])cc1)C(Cl)Cl [CHLORAMPHENICOL] | 32 (≈ 99 µM) |
| O=C(/C(=C/c1ccc(Cl)cc1)n1cncn1)c1ccc(Cl)cc1 | 32 (≈ 93 µM) |
| O=C(/C(=C/c1ccc(Cl)cc1)n1cncn1)c1ccc(F)cc1F | 32 (≈ 92.6 µM) |
| O=C(/C(=C/c1ccccc1)n1cncn1)c1ccc(N2CCCC2)cc1N1CCCC1 | 16 (≈ 38.7 µM) |
| O=C(/C(=C/c1ccc(F)cc1)n1cncn1)c1ccc(F)cc1F | 64 (≈ 194 µM) |
| Cc1ccc(/C=C(/C(=O)c2ccc(F)cc2F)n2cncn2)cc1 | 64 (≈ 197 µM) |
| O=C(/C(=C/c1ccccc1)n1cncn1)c1ccc(N2CCOCC2)cc1N1CCOCC1 | 64 (≈ 144 µM) |

The compounds below were run on Staphylococcus aureus (assay: Antibacterial activity against Staphylococcus aureus ATCC 25923 after 24 hrs by twofold serial dilution method). Details: ATCC 25923, 24 h.
Type: functional
How it was run: as §3

| SMILES | MIC [µg/mL] |
| --- | --- |
| O=C(/C(=C/c1ccccc1)n1cncn1)c1ccc(F)cc1N1CCCC1 | 16 (≈ 44.1 µM) |
| CCn1cc(C(=O)O)c(=O)c2cc(F)c(N3CCNCC3)cc21 [NORFLOXACIN] | 0.5 (≈ 1.57 µM) |
| O=C(N[C@H](CO)[C@H](O)c1ccc([N+](=O)[O-])cc1)C(Cl)Cl [CHLORAMPHENICOL] | 16 (≈ 49.5 µM) |
| O=C(/C(=C/c1ccc(Cl)cc1)n1cncn1)c1ccc(Cl)cc1 | 32 (≈ 93 µM) |
| O=C(/C(=C/c1ccc(Cl)cc1)n1cncn1)c1ccc(F)cc1F | 16 (≈ 46.3 µM) |
| O=C(/C(=C/c1ccccc1)n1cncn1)c1ccc(N2CCCC2)cc1N1CCCC1 | 32 (≈ 77.4 µM) |
| O=C(/C(=C/c1ccc(F)cc1)n1cncn1)c1ccc(F)cc1F | 64 (≈ 194 µM) |
| Cc1ccc(/C=C(/C(=O)c2ccc(F)cc2F)n2cncn2)cc1 | 32 (≈ 98.4 µM) |
| O=C(/C(=C/c1ccccc1)n1cncn1)c1ccc(N2CCOCC2)cc1N1CCOCC1 | 32 (≈ 71.8 µM) |

What follows are compounds tested on Escherichia coli (assay: Antibacterial activity against Escherichia coli JM109 after 24 hrs by twofold serial dilution method). Details: JM109, 24 h.
Type: functional
How it was run: as §3

| SMILES | MIC [µg/mL] |
| --- | --- |
| O=C(/C(=C/c1ccccc1)n1cncn1)c1ccc(F)cc1N1CCCC1 | 8 (≈ 22.1 µM) |
| CCn1cc(C(=O)O)c(=O)c2cc(F)c(N3CCNCC3)cc21 [NORFLOXACIN] | 16 (≈ 50.1 µM) |
| O=C(N[C@H](CO)[C@H](O)c1ccc([N+](=O)[O-])cc1)C(Cl)Cl [CHLORAMPHENICOL] | 32 (≈ 99 µM) |
| O=C(/C(=C/c1ccc(Cl)cc1)n1cncn1)c1ccc(Cl)cc1 | 16 (≈ 46.5 µM) |
| O=C(/C(=C/c1ccc(Cl)cc1)n1cncn1)c1ccc(F)cc1F | 64 (≈ 185 µM) |
| O=C(/C(=C/c1ccccc1)n1cncn1)c1ccc(N2CCCC2)cc1N1CCCC1 | 32 (≈ 77.4 µM) |
| O=C(/C(=C/c1ccc(F)cc1)n1cncn1)c1ccc(F)cc1F | 32 (≈ 97.2 µM) |
| Cc1ccc(/C=C(/C(=O)c2ccc(F)cc2F)n2cncn2)cc1 | 32 (≈ 98.4 µM) |
| O=C(/C(=C/c1ccccc1)n1cncn1)c1ccc(N2CCOCC2)cc1N1CCOCC1 | 32 (≈ 71.8 µM) |

Each compound was assayed on Micrococcus luteus (assay: Antibacterial activity against Micrococcus luteus ATCC 4698 after 24 hrs by twofold serial dilution method). Details: ATCC 4698, 24 h.
Type: functional
How it was run: as §3

| SMILES | MIC [µg/mL] |
| --- | --- |
| O=C(/C(=C/c1ccccc1)n1cncn1)c1ccc(F)cc1N1CCCC1 | 16 (≈ 44.1 µM) |
| CCn1cc(C(=O)O)c(=O)c2cc(F)c(N3CCNCC3)cc21 [NORFLOXACIN] | 2 (≈ 6.26 µM) |
| O=C(N[C@H](CO)[C@H](O)c1ccc([N+](=O)[O-])cc1)C(Cl)Cl [CHLORAMPHENICOL] | 8 (≈ 24.8 µM) |
| O=C(/C(=C/c1ccc(Cl)cc1)n1cncn1)c1ccc(Cl)cc1 | 64 (≈ 186 µM) |
| O=C(/C(=C/c1ccc(Cl)cc1)n1cncn1)c1ccc(F)cc1F | 64 (≈ 185 µM) |
| O=C(/C(=C/c1ccccc1)n1cncn1)c1ccc(N2CCCC2)cc1N1CCCC1 | 16 (≈ 38.7 µM) |
| O=C(/C(=C/c1ccc(F)cc1)n1cncn1)c1ccc(F)cc1F | 32 (≈ 97.2 µM) |
| Cc1ccc(/C=C(/C(=O)c2ccc(F)cc2F)n2cncn2)cc1 | 64 (≈ 197 µM) |
| O=C(/C(=C/c1ccccc1)n1cncn1)c1ccc(N2CCOCC2)cc1N1CCOCC1 | 64 (≈ 144 µM) |

These compounds were tested on Bacillus (assay: Antibacterial activity against Bacillus proteus ATCC 13315 after 24 hrs by twofold serial dilution method). Details: ATCC 13315, 24 h.
Type: functional
How it was run: as §3

| SMILES | MIC [µg/mL] |
| --- | --- |
| O=C(/C(=C/c1ccccc1)n1cncn1)c1ccc(F)cc1N1CCCC1 | 16 (≈ 44.1 µM) |
| CCn1cc(C(=O)O)c(=O)c2cc(F)c(N3CCNCC3)cc21 [NORFLOXACIN] | 8 (≈ 25.1 µM) |
| O=C(N[C@H](CO)[C@H](O)c1ccc([N+](=O)[O-])cc1)C(Cl)Cl [CHLORAMPHENICOL] | 32 (≈ 99 µM) |
| O=C(/C(=C/c1ccc(Cl)cc1)n1cncn1)c1ccc(Cl)cc1 | 32 (≈ 93 µM) |
| O=C(/C(=C/c1ccc(Cl)cc1)n1cncn1)c1ccc(F)cc1F | 64 (≈ 185 µM) |
| O=C(/C(=C/c1ccccc1)n1cncn1)c1ccc(N2CCCC2)cc1N1CCCC1 | 32 (≈ 77.4 µM) |
| O=C(/C(=C/c1ccc(F)cc1)n1cncn1)c1ccc(F)cc1F | 16 (≈ 48.6 µM) |
| Cc1ccc(/C=C(/C(=O)c2ccc(F)cc2F)n2cncn2)cc1 | 64 (≈ 197 µM) |
| O=C(/C(=C/c1ccccc1)n1cncn1)c1ccc(N2CCOCC2)cc1N1CCOCC1 | 64 (≈ 144 µM) |
